According to publication PMC7092849 (Biochemical and Biophysical Research Communications, 2018):
“Also recorded” adds a separate entry of the source. Non-standard residues stand in square brackets, D forms with d. No end group written: not given here. Hyp = O=C(O)[C@@H]1C[C@@H](O)CN1

B1: T16: recombinant 480aa protein, 16 tandem repeats of the triple-helix fragment of hCOL3A1, Gly483-Pro512 (C1P) (protein)
chain: GERGAPGFRGPAGPNGIPGEKGPAGERGAPGERGAPGFRGPAGPNGIPGEKGPAGERGAPGERGAPGFRGPAGPNGIPGEKGPAGERGAPGERGAPGFRGPAGPNGIPGEKGPAGERGAPGERGAPGFRGPAGPNGIPGEKGPAGERGAPGERGAPGFRGPAGPNGIPGEKGPAGERGAPGERGAPGFRGPAGPNGIPGEKGPAGERGAPGERGAPGFRGPAGPNGIPGEKGPAGERGAPGERGAPGFRGPAGPNGIPGEKGPAGERGAPGERGAPGFRGPAGPNGIPGEKGPAGERGAPGERGAPGFRGPAGPNGIPGEKGPAGERGAPGERGAPGFRGPAGPNGIPGEKGPAGERGAPGERGAPGFRGPAGPNGIPGEKGPAGERGAPGERGAPGFRGPAGPNGIPGEKGPAGERGAPGERGAPGFRGPAGPNGIPGEKGPAGERGAPGERGAPGFRGPAGPNGIPGEKGPAGERGAP
modifications: left off: thioredoxin, end not stated, state not stated
B2: host-guest peptide C3Pa, (Pro-Hyp-Gly)3-FRGPAGPNGIPG-(Pro-Hyp-Gly)3 (peptide)
chain: P[Hyp]GP[Hyp]GP[Hyp]GFRGPAGPNGIPGP[Hyp]GP[Hyp]GP[Hyp]G

How the values were obtained:
3T3 cells [1] = type: cell-based, mouse
3T3 cells [2] = assay: Cytotoxicity assay; type: cell-based, mouse; details: CCK-8, up to 1 mg/ml, Fig. 4D
How it was run: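 Mouse fibroblast BALB 3T3 cells were exposed to a recombinant collagen III tandem-repeat protein or collagen-derived peptides at concentrations up to 1000 μg/ml. Viability was read with CCK-8 following the manufacturer's manual. CC50 was the intended read-out.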

crystal structure = molecular target: the molecule itself; assay: crystal structure

Row | Molecule | cell adhesion activity (relative cell adhesion rate) (3T3 cells [1]) | cytotoxicity (3T3 cells [2]) | stoichiometry N (crystal structure)
1 | C1P: native hCOL3A1 peptide, Gly483-Pro512 (GERGAPGFRGPAGPNGIPGEKGPAGERGAP) | the most potent cell adhesion activity; also recorded: much stronger cell adhesion activity than that of Type I collagen | – | –
2 | bovine serum albumin [BSA, reference compound] | no significant adhesion activity | – | –
3 | B1 | very strong cell adhesion activity | No obvious cytotoxicity | –
4 | B2 | – | – | 3
